Reference: ChEMBL document CHEMBL2062453, “Lead optimization through VLAK protocol: new annelated pyrrolo-pyrimidine derivatives as antitumor agents” (2012)

What was measured:
Type in all cases: functional
[1] = test system: 786-0; assay: Cytotoxicity against human 786-0 cells assessed as cell growth at 10 uM after 48 hrs by SRB assay relative to control; settings: 786-0, 48 h, read-out: Activity
Procedure, shortened: (§1)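 NCI primary screen of about 60 human tumour lines. Cells inoculated and preincubated, then a single test concentration added and cultures incubated 48 h. Result given as percent growth (G%) of treated versus untreated control cells.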

[2] = test system: NCI-H226; assay: Cytotoxicity against human NCI-H226 cells assessed as cell growth at 10 uM after 48 hrs by SRB assay relative to control; settings: NCI-H226, 48 h, read-out: Activity
[3] = test system: CAKI-1; assay: Cytotoxicity against human Caki1 cells assessed as cell growth at 10 uM after 48 hrs by SRB assay relative to control; settings: CAKI-1, 48 h, read-out: Activity; procedure, shortened: as §1
[4] = test system: MDA-MB-231; assay: Cytotoxicity against human MDA-MB-231 cells assessed as cell growth at 10 uM after 48 hrs by SRB assay relative to control; settings: MDA-MB-231, 48 h, read-out: Activity; procedure, shortened: as §1
[5] = test system: PC-3; assay: Cytotoxicity against human PC3 cells assessed as cell growth at 10 uM after 48 hrs by SRB assay relative to control; settings: PC-3, 48 h, read-out: Activity
[6] = test system: NCI-H23; assay: Cytotoxicity against human NCI-H23 cells assessed as cell growth at 10 uM after 48 hrs by SRB assay relative to control; settings: NCI-H23, 48 h, read-out: Activity
[7] = test system: OVCAR-3; assay: Cytotoxicity against human OVCAR3 cells assessed as cell growth at 10 uM after 48 hrs by SRB assay relative to control; settings: OVCAR-3, 48 h, read-out: Activity
[8] = test system: A498; assay: Cytotoxicity against human A498 cells assessed as cell growth at 10 uM after 48 hrs by SRB assay relative to control; settings: A498, 48 h, read-out: Activity; procedure, shortened: as §1
[9] = test system: TK-10; assay: Cytotoxicity against human TK10 cells assessed as cell growth at 10 uM after 48 hrs by SRB assay relative to control; settings: TK-10, 48 h, read-out: Activity
Procedure, shortened: (§2)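 NCI single-dose primary screen across about 60 human tumour lines. Each line was inoculated and preincubated on microtiter plates, then exposed to one concentration of agent for 48 h. Growth is reported as percent growth (G%) of treated cells versus untreated control cells.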

[10] = test system: SNB-75; assay: Cytotoxicity against human SNB75 cells assessed as cell growth at 10 uM after 48 hrs by SRB assay relative to control; settings: SNB-75, 48 h, read-out: Activity
[11] = test system: COLO 205; assay: Cytotoxicity against human COLO205 cells assessed as cell growth at 10 uM after 48 hrs by SRB assay relative to control; settings: COLO 205, 48 h, read-out: Activity; procedure, shortened: as §1
[12] = test system: MDA-MB-468; assay: Cytotoxicity against human MDA-MB-468 cells assessed as cell growth at 10 uM after 48 hrs by SRB assay relative to control; settings: MDA-MB-468, 48 h, read-out: Activity
[13] = test system: SK-MEL-2; assay: Cytotoxicity against human SK-MEL-2 cells assessed as cell growth at 10 uM after 48 hrs by SRB assay relative to control; settings: SK-MEL-2, 48 h, read-out: Activity
[14] = test system: Malme-3M; assay: Cytotoxicity against human MALME-3M cells assessed as cell growth at 10 uM after 48 hrs by SRB assay relative to control; settings: read-out: Activity; procedure, shortened: as §1
[15] = test system: MCF7; assay: Cytotoxicity against human MCF7 cells assessed as cell growth at 10 uM after 48 hrs by SRB assay relative to control; settings: MCF7, 48 h, read-out: Activity; procedure, shortened: as §1
[16] = test system: K562; assay: Cytotoxicity against human K562 cells assessed as cell growth at 10 uM after 48 hrs by SRB assay relative to control; settings: K562, 48 h, read-out: Activity; procedure, shortened: as §1
[17] = test system: SW-620; assay: Cytotoxicity against human SW620 cells assessed as cell growth at 10 uM after 48 hrs by SRB assay relative to control; settings: SW-620, 48 h, read-out: Activity; procedure, shortened: as §2
[18] = test system: HOP-62; assay: Cytotoxicity against human HOP62 cells assessed as cell growth at 10 uM after 48 hrs by SRB assay relative to control; settings: HOP-62, 48 h, read-out: Activity; procedure, shortened: as §1
[19] = test system: HCC 2998; assay: Cytotoxicity against human HCC2998 cells assessed as cell growth at 10 uM after 48 hrs by SRB assay relative to control; settings: HCC 2998, 48 h, read-out: Activity; procedure, shortened: as §1
[20] = test system: MDA-MB-435; assay: Cytotoxicity against human MDA-MB-435 cells assessed as cell growth at 10 uM after 48 hrs by SRB assay relative to control; settings: MDA-MB-435, 48 h, read-out: Activity
[21] = test system: OVCAR-8; assay: Cytotoxicity against human OVCAR8 cells assessed as cell growth at 10 uM after 48 hrs by SRB assay relative to control; settings: OVCAR-8, 48 h, read-out: Activity
[22] = test system: BT-549; assay: Cytotoxicity against human BT549 cells assessed as cell growth at 10 uM after 48 hrs by SRB assay relative to control; settings: BT-549, 48 h, read-out: Activity; procedure, shortened: as §1
[23] = test system: SN12C; assay: Cytotoxicity against human SN12C cells assessed as cell growth at 10 uM after 48 hrs by SRB assay relative to control; settings: read-out: Activity
[24] = test system: KM12; assay: Cytotoxicity against human KM12 cells assessed as cell growth at 10 uM after 48 hrs by SRB assay relative to control; settings: KM12, 48 h, read-out: Activity; procedure, shortened: as §1
[25] = test system: HCT-15; assay: Cytotoxicity against human HCT15 cells assessed as cell growth at 10 uM after 48 hrs by SRB assay relative to control; settings: HCT-15, 48 h, read-out: Activity; procedure, shortened: as §1
[26] = test system: HCT-116; assay: Cytotoxicity against human HCT116 cells assessed as cell growth at 10 uM after 48 hrs by SRB assay relative to control; settings: HCT-116, 48 h, read-out: Activity; procedure, shortened: as §1

| SMILES | growth at 10 µM [1] [%] | growth at 10 µM [2] [%] | growth at 10 µM [3] [%] | growth at 10 µM [4] [%] | growth at 10 µM [6] [%] | growth at 10 µM [7] [%] | growth at 10 µM [8] [%] | growth at 10 µM [9] [%] | growth at 10 µM [10] [%] | growth at 10 µM [11] [%] | growth at 10 µM [12] [%] | growth at 10 µM [13] [%] | growth at 10 µM [14] [%] | growth at 10 µM [15] [%] | growth at 10 µM [16] [%] | growth at 10 µM [17] [%] | growth at 10 µM [18] [%] | growth at 10 µM [19] [%] | growth at 10 µM [20] [%] | growth at 10 µM [21] [%] | other results |
| --- | --- | --- | --- | --- | --- | --- | --- | --- | --- | --- | --- | --- | --- | --- | --- | --- | --- | --- | --- | --- | --- |
| CCOC(=O)CCCn1c(C)c(C)c2c1N=C(SC)N1CC(=O)N=C21 | 113 | 113 | 108 | 112 | 117 | 162 | 115 | 135 | 90 | 132 | 55 | 113 | 119 | 96 | 94 | 110 | 112 | 129 | 122 | 113 | growth at 10 µM [5]: 103%; growth at 10 µM [22]: 119%; growth at 10 µM [23]: 110%; growth at 10 µM [24]: 154%; growth at 10 µM [25]: 108%; growth at 10 µM [26]: 111% |
| CSC1=Nc2c(c(C)c(C)n2CCCC(=O)O)C2=NC(=O)CN12 | 109 | 110 | 112 | 100 | 109 | 113 | 86 | 121 | 111 | 137 | 97 | 111 | 115 | 95 | 93 | 110 | 98 | 118 | 119 | 111 | growth at 10 µM [5]: 98%; growth at 10 µM [22]: 105%; growth at 10 µM [23]: 115%; growth at 10 µM [24]: 112%; growth at 10 µM [25]: 114%; growth at 10 µM [26]: 111% |
| CSC1=Nc2c(c(C)c(-c3ccccc3)n2CCCN2CCN(C)CC2)C2=NC(=O)CN12 | 98 | 76 | 92 | 82 | 94 | 96 | 93 | 127 | 51 | 91 | 79 | 92 | 125 | 86 | 93 | 101 | 89 | 100 | 105 | 93 | growth at 10 µM [23]: 96%; growth at 10 µM [24]: 99%; growth at 10 µM [25]: 102%; growth at 10 µM [26]: 93% |
